Measurements taken from ChEMBL document CHEMBL4665829, “Synthesis, Structure-Activity Relationship, and Antimalarial Efficacy of 6-Chloro-2-arylvinylquinolines” (J Med Chem, 2020).
Activity calls are given as the source filed them. No cut-off for these calls is given here.

How the values were obtained:
[1] = Resistant index, ratio of EC50 for antiplasmodial activity against chloroquine-resistant Plasmodium falciparum Dd2 to antiplasmodial activity against chloroquine-sensitive Plasmodium falciparum 3D7; type: functional
Plasmodium falciparum [2] = experiment: Parasiticidal activity against chloroquine-resistant Plasmodium falciparum Dd2 infected in RBC assessed as reduction in parasitemia at 5 times of EC50 incubated for 6 to 48 hrs followed by compound washout and then incubated for 96 hrs by Giemsa staining based microscopic analysis; type: functional, organism-based; settings: time hrs 6-48
Procedure, shortened: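 Controls: 0.15% DMSO, DHA 50 nM, atovaquone 6.6 nM. Drug removed by three RPMI washes, then parasitemia followed daily for 96 h by Giemsa thin smears. Three independent biological replicates.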

Plasmodium falciparum [3] = experiment: Antiplasmodial activity against synchronous gametocyte early stage of Plasmodium falciparum 3D7 harboring luc7 incubated for 72 hrs by ONE-Glo luciferase assay; type: functional, organism-based; settings: 3D7, 72 h
Procedure, shortened: (§1)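 Gametocytes of P. falciparum 3D7 luc7 induced by nutrient starvation, cultured in heparin medium to remove asexual stages, Percoll-purified as early (II–III) or late (IV–V) stage. 50,000 gametocytes/well exposed 72 h to a 19-point gradient, 0.038 nM–10 μM. ONE-Glo luciferase read after 5 min. EC50 by nonlinear curve fit; three experiments.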

[4] = Toxicity in BALB/c mouse infected with Plasmodium berghei ANKA expressing luciferase assessed as reduction in mobility at 25 to 100 mg/kg, po for 4 days measured up to 30 days; type: organism-based; settings: in vivo, 96 h, dose 25-100 mg/kg, time 4 day
Procedure, shortened: (§2)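 Female BALB/c mice (10 weeks, ~20 g), five per group, were inoculated i.p. with 10⁶ P. berghei ANKA 676m1cl1-parasitized RBC. Oral gavage in 2% methylcellulose/0.5% Tween 80, once daily for 4 days starting 4 h post-infection, against a vehicle control. Tail-blood Giemsa smears from day 4. Signs and body weight were followed. Sacrifice at 40% parasitemia; cure meant a negative smear at day 30. Kaplan–Meier, log-rank.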

Plasmodium berghei [5] = experiment: Antiplasmodial activity against Plasmodium berghei ANKA expressing luciferase infected in Swiss Webster mouse at 100 mg/kg, po for 5 days using monophosphate salt form of compound by luminescence based assay; type: functional, organism-based; settings: time 5.0 day
Procedure, shortened: (§3)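 Female Swiss Webster mice got 10³ RBC infected with luciferase-expressing P. berghei ANKA. From 48 h post-infection, groups of five were gavaged once daily for 5 days in 2% methylcellulose/0.5% Tween 80, against a vehicle control. On day 7, mice received 150 mg/kg D-luciferin in PBS, and bioluminescence was imaged by IVIS as a measure of parasite load.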

[6] = Stability of compound in mouse liver microsomes assessed as parent compound remaining at 1 uM after 60 mins in presence of NADPH by LC-MS analysis; type: ADME, Microsome; settings: 1 h
Procedure, shortened: (§4)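 Mouse liver microsomes (0.5 mg/mL final protein) in 0.1 M phosphate, pH 7.4, with compound at 1 μM, 37 °C with shaking. Aliquots were quenched in cold acetonitrile and centrifuged; LC–MS gave parent peak area at 60 min relative to 0 min.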

Plasmodium falciparum [7] = experiment: Antiplasmodial activity against synchronized chloroquine-resistant Plasmodium falciparum Dd2 reduction in microbial growth 5 times of EC50 treated with compound at 6 to 30 hrs post infection measured after 12 hrs by YOYO-1 staining-based flow cytometric analysis; type: functional, organism-based
Procedure, shortened: (§5)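 Dd2 cultures tightly synchronized by magnetic separation and sorbitol were dosed at 5 × EC50 at 6, 18, 30 or 42 h post-invasion. Controls: DHA 50 nM, atovaquone 6.6 nM, DMSO 0.1%. Sampled every 12 h for Giemsa thin smears and for flow cytometry: glutaraldehyde/paraformaldehyde fixation, Triton permeabilization, RNAse, 500 nM YOYO-1, 500,000 events/sample. Three independent biological replicates.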

HepG2 = experiment: Cytotoxicity against human HepG2 cells assessed as reduction in cell viability after 48 hrs by MTS assay; type: cell-based; settings: HepG2, 48 h
Procedure, shortened: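 HepG2 cells were seeded at 2250 per well and grown 24 h at 37 °C, 5% CO₂. Serial dilutions starting at 25 μM were added for a further 48 h. MTS was then added for 3 h at 37 °C and absorbance read at 490 nm. EC₅₀ came from nonlinear dose–response fits.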

Plasmodium falciparum [8] = experiment: Induction of morphological changes in chloroquine-resistant Plasmodium falciparum Dd2 assessed as appearance of membrane-bound structure at 5 times of EC50 measured after 1.5 to 12 hrs by TEM analysis; type: functional, organism-based; settings: time hrs 1.5-12
Procedure, shortened: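 Fixed in 2% paraformaldehyde/2.5% glutaraldehyde in cacodylate pH 7.4, post-fixed in 1% OsO₄, en bloc 1% uranyl acetate, ethanol-dehydrated, Eponate-embedded. 95 nm sections stained with uranyl acetate/lead citrate for TEM.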

Plasmodium berghei [9] = experiment: Antiplasmodial activity against Plasmodium berghei ANKA expressing luciferase infected in Swiss Webster mouse at 25 mg/kg, po for 5 days using monophosphate salt form of compound by luminescence based assay; type: functional, organism-based; settings: time 5.0 day; procedure, shortened: as §3
[10] = Intrinsic clearance in mouse liver microsomes assessed as parent compound at 1 uM after 60 mins in presence of NADPH by LC-MS analysis; type: ADME, Microsome; procedure, shortened: as §4
Plasmodium berghei [11] = experiment: Antiplasmodial activity against Plasmodium berghei ANKA expressing luciferase infected in BALB/c mouse at 25 mg/kg, po for 4 days using monophosphate salt form of compound by Giemsa staining based microscopic analysis; type: functional, organism-based; settings: time 4.0 day; procedure, shortened: as §2
[12] = Toxicity in BALB/c mouse infected with Plasmodium berghei ANKA expressing luciferase assessed as hunched posture at 25 to 100 mg/kg, po for 4 days measured up to 30 days; type: organism-based; settings: in vivo, 96 h, dose 25-100 mg/kg, time 4 day; procedure, shortened: as §2
[13] = Toxicity in BALB/c mouse infected with Plasmodium berghei ANKA expressing luciferase assessed as hypotrichosis at 25 to 100 mg/kg, po for 4 days measured up to 30 days; type: organism-based; settings: in vivo, 96 h, dose 25-100 mg/kg, time 4 day; procedure, shortened: as §2
[14] = Selectivity index, ratio of EC50 for cytotoxicity against human HepG2 cells to antiplasmodial activity against chloroquine-resistant Plasmodium falciparum Dd2; type: toxicity, cell-based; settings: read-out: Ratio EC50
Plasmodium falciparum [15] = experiment: Antiplasmodial activity against synchronized chloroquine-resistant Plasmodium falciparum Dd2 reduction in microbial growth 5 times of EC50 treated with compound at 42 hrs post infection measured after 12 hrs by YOYO-1 staining-based flow cytometric analysis; type: functional, organism-based; procedure, shortened: as §5
Hemozoin [16] = experiment: Inhibition of beta-hematin formation at 12.5 to 200 uM after 16 hrs by inverted microscopic analysis; settings: dose microM 12.5-200, time 16.0 hrs
Procedure, shortened: (§6)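 Hemin (2 mM stock in 0.1 M NaOH; 100 μM final), propionate buffer pH 5.2 and sonicated phosphatidylcholine were incubated with a compound concentration series for 16 h at 37 °C with gentle shaking. Crystals were imaged by inverted microscope before quenching with 7.5% SDS in bicarbonate, pH 9.1. Free hemin was measured at 405 nm against a 0–16 μM calibration. Three independent experiments.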

Plasmodium falciparum [17] = experiment: Antiplasmodial activity against chloroquine-sensitive Plasmodium falciparum 3D7 infected in human erythrocytes assessed as reduction in microbial growth after 72 hrs by SYBR green I staining based fluorescence assay; type: functional, organism-based; settings: 3D7, Erythrocyte
Procedure, shortened: (§7)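 SYBR Green I assay: twofold serial dilutions on P. falciparum cultures at 1% parasitemia, 1% hematocrit, 37 °C, 5% CO₂, 72 h, max 0.1% DMSO. DMSO and CQ as growth and inhibition controls. Plates frozen at −80 °C, thawed, lysed in Tris/saponin/EDTA/Triton buffer with 0.01% SYBR Green I, 1 h dark at room temperature. Fluorescence read at 485 ex/530 em. EC50 by nonlinear dose–response fit.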

Plasmodium falciparum [18] = experiment: Antiplasmodial activity against synchronized chloroquine-resistant Plasmodium falciparum Dd2 reduction in microbial growth at 5 times of EC50 treated with compound at 42 hrs post infection measured after 12 hrs by Giemsa staining-based microscopic analysis; type: functional, organism-based; procedure, shortened: as §5
Plasmodium falciparum [19] = experiment: Antiplasmodial activity against chloroquine-resistant Plasmodium falciparum Dd2 infected in human erythrocytes assessed as reduction in microbial growth after 72 hrs by SYBR green I staining based fluorescence assay; type: functional, organism-based; settings: Dd2, Erythrocyte; procedure, shortened: as §7
Plasmodium falciparum [20] = experiment: Antiplasmodial activity against synchronous gametocyte late stage of Plasmodium falciparum 3D7 harboring luc7 incubated for 72 hrs by ONE-Glo luciferase assay; type: functional, organism-based; settings: 3D7, 72 h; procedure, shortened: as §1
[21] = Toxicity in BALB/c mouse infected with Plasmodium berghei ANKA expressing luciferase assessed as reduction in weight at 25 to 100 mg/kg, po for 4 days measured up to 30 days; type: organism-based; settings: in vivo, 96 h, dose 25-100 mg/kg, time 4 day; procedure, shortened: as §2
Plasmodium falciparum [22] = experiment: Antiplasmodial activity against synchronized chloroquine-resistant Plasmodium falciparum Dd2 reduction in microbial growth 5 times of EC50 treated with compound at 6 to 30 hrs post infection measured after 12 hrs by Giemsa staining-based microscopic analysis; type: functional, organism-based; procedure, shortened: as §5
Plasmodium berghei [23] = experiment: Antiplasmodial activity against Plasmodium berghei ANKA expressing luciferase infected in BALB/c mouse assessed as mean survival days at 100 mg/kg, po for 4 days using monophosphate salt form of compound (reference value: 8 day); type: functional; settings: time 4 day
Plasmodium falciparum [24] = experiment: Antiplasmodial activity against late trophozoite synchronized chloroquine-resistant Plasmodium falciparum Dd2 reduction in microbial growth at 5 times of EC50 after 12 hrs by YOYO-1 staining-based flow cytometric analysis; type: functional, organism-based; procedure, shortened: as §5
[25] = Half life in mouse liver microsomes at 1 uM after 60 mins in presence of NADPH by LC-MS analysis; type: ADME, Microsome; settings: 1 h; procedure, shortened: as §4
Hemozoin [26] = experiment: Inhibition of beta-hematin formation after 16 hrs by inverted microscopic analysis; settings: dose microM 12.5-200, time 16.0 hrs; procedure, shortened: as §6
Plasmodium falciparum [27] = experiment: Potency index, ratio of EC50 for UCF501 to test compound EC50 for antiplasmodial activity against chloroquine-resistant Plasmodium falciparum Dd2 infected in human erythrocytes assessed as reduction in microbial growth after 72 hrs by SYBR green I staining based fluorescence assay; type: functional, Erythrocyte; procedure, shortened: as §7
Plasmodium falciparum [28] = experiment: Antiplasmodial activity against late trophozoite synchronized chloroquine-resistant Plasmodium falciparum Dd2 reduction in microbial growth at 5 times of EC50 after 12 hrs by Giemsa staining-based microscopic analysis; type: functional, organism-based; procedure, shortened: as §5

SMILES: CN(C)CCNc1cc(/C=C/c2ccc(C(F)(F)F)cc2)nc2ccc(Cl)cc12
- Ratio EC50 [1]: 0.6
- Activity (Plasmodium falciparum [2]): Active
- EC50 (Plasmodium falciparum [3]): 472 nM
- Activity [4]: Non-Toxic
- Activity (Plasmodium berghei [5]): Active
- Stabilty [6]: 67.1%
- Activity (Plasmodium falciparum [7]): Active
- EC50 (HepG2): 11200 nM
- Activity (Plasmodium falciparum [8]): Active
- Activity (Plasmodium berghei [9]): Active
- CLH [10]: 13.3 µL/min/mg
- Activity (Plasmodium berghei [11]): Active
- Activity [12]: Non-Toxic
- Activity [13]: Non-Toxic
- selectivity ratio [14]: 1030
- Activity (Plasmodium falciparum [15]): inactive
- inhibition (Hemozoin [16]): inactive
- EC50 (Plasmodium falciparum [17]): 16.8 nM
- Activity (Plasmodium falciparum [18]): inactive
- EC50 (Plasmodium falciparum [19]): 10.9 nM
- EC50 (Plasmodium falciparum [20]): 394 nM
- Activity [21]: Non-Toxic
- Activity (Plasmodium falciparum [22]): Active
- MSD (Plasmodium berghei [23]): 30 days

SMILES: CN(C)CCNc1cc(/C=C/c2ccc(F)cc2)nc2ccc(Cl)cc12
- Ratio EC50 [1]: 0.6
- Activity (Plasmodium falciparum [24]): Active
- t1/2 [25]: 55.2 min
- Activity (Plasmodium falciparum [2]): Active
- EC50 (Plasmodium falciparum [3]): 591 nM
- Activity (Plasmodium berghei [5]): Active
- Stabilty [6]: 47.1%
- EC50 (HepG2): 5330 nM
- Activity (Plasmodium berghei [9]): Active
- CLH [10]: 25.1 µL/min/mg
- inhibition (Hemozoin [26]): Dose-dependent effect
- selectivity ratio [14]: 1110
- Ratio EC50 (Plasmodium falciparum [27]): 14
- Activity (Plasmodium falciparum [28]): Active
- EC50 (Plasmodium falciparum [17]): 8.7 nM
- EC50 (Plasmodium falciparum [19]): 4.8 nM
- EC50 (Plasmodium falciparum [20]): 2050 nM
